Test results: ChEMBL document CHEMBL1133447, “Inhibition of protein synthesis by didemnins: cell potency and SAR” (J Med Chem, 2000)
Starred links: 1 amine or outer side, 2 acyl side, 3 side chain; linkers in the order of their positions; H or OH if unused. Positions of bridges follow the written chain, without caps; N, C: chain ends. Non-standard residues stand in square brackets, D forms with d. Residues, ends and D or L forms follow the SMILES beside them. ξ: configuration not given here. *: point of attachment. X1 = CC[C@H](C)[C@@H](N[*:1])[C@@H](O)CC(=O)O[C@H](C(=O)[C@H](C)C(=O)[*:2])C(C)C; Benzoyl(4-benzoyl) = O=C(c1ccccc1)c1ccc(C(=O)*)cc1; X2 = CC[C@H](C)[C@@H](N[*:1])[C@@H](O)CC(=O)[*:2]; Propanoyl(3-(4-MeO-Ph)) = COc1ccc(CCC(=O)*)cc1; NMeY = CN[C@@H](Cc1ccc(O)cc1)C(=O)O; NMeL = CN[C@@H](CC(C)C)C(=O)O; dHica = CC(C)C[C@@H](O)C(=O)O; dNMeL = CN[C@H](CC(C)C)C(=O)O; pGlu = O=C1CC[C@@H](C(=O)O)N1; NMeV = CN[C@H](C(=O)O)C(C)C; Hiv = CC(C)[C@H](O)C(=O)O; NMeA = CN[C@@H](C)C(=O)O; Lac = C[C@H](O)C(=O)O; OBn = c1ccc(CO*)cc1; Ahx = NCCCCCC(=O)O; ξP = O=C(O)C1CCCN1; βAla = NCCC(=O)O

Species: Oryctolagus cuniculus
Assay: In vitro inhibition of protein synthesis in tobacco mosaic virus mRNA-encoded proteins in rabbit reticulocyte lysate
Assay type: functional
How it was run: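 Cell-free translation in rabbit reticulocyte lysate programmed with tobacco mosaic virus mRNA. Protein synthesis was measured as [³⁵S]methionine incorporation into the encoded proteins across a range of inhibitor concentrations, and IC50 was derived from the concentration dependence.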

| Compound | IC50 |
| --- | --- |
| COc1ccc(C[C@H]2C(=O)N[C@@H](C)C(=O)N(C)[C@@H]3C(=O)N(C)[C@@H](Cc4ccc(O)c(c4)Oc4ccc(cc4)[C@@H]3O)C(=O)N[C@@H](C)C(=O)N[C@@H](C)C(=O)N2C)cc1 [BOUVARDIN] | 0.1 µM |
| CC[C@H](C)[C@H]1NC(=O)[C@@H](NC(=O)[C@@H](CC(C)C)N(C)C(=O)[C@@H]2CCCN2C(=O)[C@H](C)O)[C@@H](C)OC(=O)[C@@H]2CCc3ccccc3N2C(=O)[C@@H]2CCCN2C(=O)[C@H](CC(C)C)NC(=O)[C@@H](C)C(=O)[C@H](C(C)C)OC(=O)C[C@@H]1O | 2.7 µM |
| H-ELNFTPNWGT-NH2 | > 1000 µM |
| COc1ccc(C[C@@H](C(=O)NCCNC(=O)[C@H](CC(C)C)N(C)C(=O)[C@@H]2CCCN2C(=O)[C@H](C)O)N(C)C(=O)C2CCCN2C(=O)[C@H](CC(C)C)NC(=O)[C@@H](C)NC(=O)OCc2ccccc2)cc1 (stereo not given in full) | 275 µM |
| C=CCOC(=O)N[C@@H](CC(C)C)C(=O)N1CCC[C@H]1C(=O)N(C)[C@@H](Cc1ccc(OC)cc1)C(=O)O[C@H](C)[C@H](NC(=O)[C@@H](CC(C)C)N(C)C(=O)[C@@H]1CCCN1C(=O)[C@H](C)O)C(=O)OCC[Si](C)(C)C | 112 µM |
| CC(=O)O[C@H]1C[C@@]2(C)[C@@H](C[C@@H](O)[C@H]3[C@@]4(C)CC[C@@H](O)[C@@H](C)[C@@H]4CC[C@@]32C)/C1=C(\CCC=C(C)C)C(=O)O [FUSIDIC ACID] | 400 µM |
| COc1ccc(C[C@H]2C(=O)O[C@H](C)[C@H](NC(=O)[C@@H](CC(C)C)N(C)C(=O)C3CCCN3C(=O)[C@H](C)O)C(=O)N[C@H](C(C)C)[C@@H](O)CC(=O)O[C@@H](C(C)C)C(=O)[C@H](C)C(=O)N[C@@H](CC(C)C)C(=O)N3CCCC3C(=O)N2C)cc1 (stereo not given in full) | 1 µM |
| CC[C@H](C)[C@H]1NC(=O)[C@@H](NC(=O)[C@@H](CC(C)C)N(C)C(=O)C2CCCN2C(=O)[C@H](C)O)[C@@H](C)OC(=O)[C@H](Cc2ccccc2)N(C)C(=O)C2CCCN2C(=O)[C@H](CC(C)C)NC(=O)[C@@H](C)C(=O)[C@H](C(C)C)OC(=O)C[C@@H]1O (stereo not given in full) | 2.5 µM |
| CC[C@H](C)[C@H]1NC(=O)[C@@H](NC(=O)[C@@H](CC(C)C)N(C)C(=O)C2CCCN2)[C@@H](C)OC(=O)[C@H](Cc2ccc(OC)cc2)N(C)C(=O)C2CCCN2C(=O)[C@H](CC(C)C)NC(=O)[C@@H](C)C(=O)[C@H](C(C)C)OC(=O)C[C@@H]1O (stereo not given in full) | 4.3 µM |
| COc1ccc(C[C@H]2C(=O)O[C@H](C)[C@H](NC(=O)[C@@H](CC(C)C)N(C)C(=O)[C@@H]3CCCN3C(=O)[C@H](C)O)C(=O)N[C@H](C(C)C)[C@@H](O)CC(=O)O[C@@H](C(C)C)C(=O)[C@H](C)C(=O)N[C@@H](CC(C)C)C(=O)N3CCC[C@H]3C(=O)N2C)cc1 | 3 µM |
| CC[C@H](C)[C@H]1NC(=O)[C@@H](NC(=O)[C@@H](CC(C)C)N(C)C(=O)[C@@H]2CCCN2C(=O)[C@H](C)O)[C@@H](C)OC(=O)[C@H](Cc2ccc(OC)cc2)N(C)C(=O)[C@@H]2CCCN2C(=O)[C@H](CC(C)C)NC(=O)[C@H](C(C)C)OC(=O)C[C@@H]1O (H-[Lac]P[dNMeL]T[X2][Hiv]LP[NMeY](Me); ester 4-C) | 1.3 µM |
| CC[C@H](C)[C@H]1NC(=O)[C@@H](NC(=O)[C@@H](CC(C)C)NC)[C@@H](C)OC(=O)[C@H](Cc2ccc(OC)cc2)N(C)C(=O)C2CCCN2C(=O)[C@H](CC(C)C)NC(=O)[C@@H](C)C(=O)[C@H](C(C)C)OC(=O)C[C@@H]1O (stereo not given in full) | 5.4 µM |
| COc1ccc(CCC(=O)O[C@H](C)[C@H](NC(=O)[C@H](CC(C)C)N(C)C(=O)[C@@H]2CCCN2C(=O)[C@H](C)O)C(=O)OCc2ccccc2)cc1 (H-[Lac]P[NMeL]T(Propanoyl(3-(4-MeO-Ph)))-OBn) | 405 µM |
| C[C@@H]1C[C@@H]([C@H](O)CC2CC(=O)NC(=O)C2)C(=O)[C@@H](C)C1 [CYCLOHEXIMIDE] | 5 µM |
| CSCC[C@H](N)C(=O)N[C@@H](CCC(=O)O)C(=O)N[C@@H](Cc1c[nH]cn1)C(=O)N[C@@H](Cc1ccccc1)C(=O)N[C@@H](CCCN=C(N)N)C(=O)N[C@@H](Cc1c[nH]c2ccccc12)C(=O)NCC(=O)O | 4 µM |
| CC[C@H](C)[C@H]1NC(=O)[C@@H](NC(=O)[C@@H](CC(C)C)N(C)C(=O)CCCCCNC(=O)c2ccc(C(=O)c3ccccc3)cc2)[C@@H](C)OC(=O)[C@H](Cc2ccc(OC)cc2)N(C)C(=O)C2CCCN2C(=O)[C@H](CC(C)C)NC(=O)[C@@H](C)C(=O)[C@H](C(C)C)OC(=O)C[C@@H]1O (stereo not given in full) ({Benzoyl(4-benzoyl)-Ahx}-[dNMeL]T[X1]L[ξP][NMeY](Me); ester 2-C) | 24 µM |
| C/C1=C\[C@H](C)C[C@H](C)OC(=O)C[C@H](c2ccc(O)cc2)NC(=O)[C@@H](Cc2c(Br)[nH]c3ccccc23)N(C)C(=O)[C@H](C)NC(=O)[C@@H](C)C1 [JASPAMIDE] | > 500 µM |
| CC[C@H](C)[C@H]1NC(=O)[C@@H](NC(=O)[C@@H](CC(C)C)N(C)C(=O)[C@@H]2CCCN2C(=O)[C@H](C)OC(C)=O)[C@@H](C)OC(=O)[C@H](Cc2ccc(OC)cc2)N(C)C(=O)[C@@H]2CCCN2C(=O)[C@H](CC(C)C)NC(=O)[C@@H](C)C(=O)[C@H](C(C)C)OC(=O)C[C@@H]1OC(C)=O | 10 µM |
| CC[C@H](C)[C@H]1NC(=O)[C@@H](NC(=O)[C@@H](CC(C)C)N(C)C(=O)C2C=CCN2)[C@@H](C)OC(=O)[C@H](Cc2ccc(OC)cc2)N(C)C(=O)C2CCCN2C(=O)[C@H](CC(C)C)NC(=O)[C@@H](C)C(=O)[C@H](C(C)C)OC(=O)C[C@@H]1O (stereo not given in full) | 4.3 µM |
| CC[C@H](C)[C@H]1NC(=O)[C@@H](NC(=O)[C@@H](CC(C)C)N(C)C(=O)CNC(=O)c2ccc(C(=O)c3ccccc3)cc2)[C@@H](C)OC(=O)[C@H](Cc2ccc(OC)cc2)N(C)C(=O)C2CCCN2C(=O)[C@H](CC(C)C)NC(=O)[C@@H](C)C(=O)[C@H](C(C)C)OC(=O)C[C@@H]1O (stereo not given in full) ({Benzoyl(4-benzoyl)}-G[dNMeL]T[X1]L[ξP][NMeY](Me); ester 3-C) | 4.5 µM |
| CC[C@H](C)[C@H](NC(=O)[C@H](Cc1ccccc1)NC(=O)[C@H](C)NC(=O)[C@H](CC(=O)O)NC(=O)[C@H](CCCCN)NC(=O)[C@H](CO)NC(=O)[C@@H]1CCCN1C(=O)[C@@H]1CCC(=O)N1)C(=O)NCC(=O)N[C@@H](CC(C)C)C(=O)N[C@@H](CCSC)C(N)=O [ELEDOISIN] ([pGlu]PSKDAFIGLM-NH2) | 500 µM |
| O=C(O)C1=CC(=C(c2ccc(O)c(C(=O)O)c2)c2ccc(O)c(C(=O)O)c2)C=CC1=O [AURINTRICARBOXYLIC ACID] | 10 µM |
| CC[C@H](C)[C@H]1NC(=O)[C@@H](NC(=O)[C@@H](CC(C)C)N(C)C(=O)c2ccc(C(=O)c3ccccc3)cc2)[C@@H](C)OC(=O)[C@H](Cc2ccc(OC)cc2)N(C)C(=O)C2CCCN2C(=O)[C@H](CC(C)C)NC(=O)[C@@H](C)C(=O)[C@H](C(C)C)OC(=O)C[C@@H]1O (stereo not given in full) ({Benzoyl(4-benzoyl)}-[dNMeL]T[X1]L[ξP][NMeY](Me); ester 2-C) | 4 µM |
| CC[C@H](C)[C@H]1NC(=O)[C@@H](NC(=O)[C@@H](CC(C)C)N(C)C(=O)C2C=CCN2C(=O)OC(C)(C)C)[C@@H](C)OC(=O)[C@H](Cc2ccc(OC)cc2)N(C)C(=O)C2CCCN2C(=O)[C@H](CC(C)C)NC(=O)[C@@H](C)C(=O)[C@H](C(C)C)OC(=O)C[C@@H]1O (stereo not given in full) | 5.3 µM |
| COc1ccc(C[C@@H](C(=O)O[C@H](C)[C@H](NC(=O)[C@@H](CC(C)C)N(C)C(=O)[C@@H]2CCCN2C(=O)[C@H](C)O)C(=O)N2CCCCNC(=O)[C@H](C)C(=O)[C@H](C(C)C)OC(=O)C[C@H](O)[C@H]2CC(C)C)N(C)C(C)=O)cc1 | > 1000 µM |
| C=C(NC(=O)C(=C)NC(=O)c1ccc2c(n1)-c1coc(n1)C(=C)NC(=O)C(=C)NC(=O)c1nc(oc1C)C(=C)NC(=O)C(C(C)(C)O)NC(=O)C(=C)NC(=O)c1nc(oc1C)/C(=C/C)NC(=O)C(C(C)O)NC(=O)c1csc-2n1)C(N)=O (stereo not given) [BERNINAMYCIN] | 600 µM |
| CC(=O)O[C@H](C)[C@H](NC(=O)[C@H](CC(C)C)N(C)C(=O)[C@@H]1CCCN1C(=O)[C@H](C)O)C(=O)OCc1ccccc1 (H-[Lac]P[NMeL]T(Ac)-OBn) | 276 µM |
| COc1ccc(C[C@H]2C(=O)N[C@@H](C)C(=O)N(C)[C@H]3Cc4ccc(cc4)Oc4cc(ccc4OC)C[C@@H](C(=O)N[C@H](C)C(=O)N[C@@H](C)C(=O)N2C)N(C)C3=O)cc1 | 0.05 µM |
| CC[C@H](C)[C@H]1NC(=O)[C@@H](NC(=O)[C@@H](CC(C)C)N(C)C(=O)C2CCCN2C(=O)[C@H](C)O)[C@@H](C)OC(=O)[C@H](CC(C)C)N(C)C(=O)C2CCCN2C(=O)[C@H](CC(C)C)NC(=O)[C@@H](C)C(=O)[C@H](C(C)C)OC(=O)C[C@@H]1O (stereo not given in full) | 9 µM |
| CC[C@H](C)[C@@H]1NC(=O)[C@@H]2CCCN2C(=O)[C@@H](CC(C)C)OC(=O)CCNC(=O)[C@H](C)N(C)C(=O)[C@H](C(C)C)N(C)C1=O (cyclo(I[NMeV][NMeA][βAla][dHica]P)) | > 1000 µM |
